Screens (PubChem BioAssay)
RAM inhibit = blocks the yeast RAM network | S. cerevisiae dse1pr::URA3 reporter, 5-FOA growth OD615, 2 d; analog-sensitive cbk1-as2 kinase mutant strain | inhibition, % at 50 µM | 1.8% of 190,000 active | AID 868;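 active = inhibition above a set limit, 3 SD over mean compound inhibition, cut at about 8.4% in these data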;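 also: 0% = DMSO-only wells with no growth and 100% = 10 µM 1-NA-PP1 full growth; inhibition rescues growth on 5-FOA so higher OD means more RAM inhibition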
Yeast growth inh = reduces growth of yeast BB579 in restrictive medium; S. cerevisiae BB579 growth, OD615, 48 h; inhibition, % at 10 µM; 0.51% of 140,000 active;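 active = inhibition above a set limit, 3 SD over the mean compound inhibition, cut at about 44% in these data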
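controls = amphotericin B 10 µg/mL, positive | assay system = DeaD yeast strain BB579 | schedule = 48 h compound exposure at 30 °C after 4 h preincubation | detection = OD615 turbidity measurement | medium = restrictive CSMM-D medium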
WT yeast gro inh = growth inhibition of WT yeast, mitochondrial fusion screen. mitochondrial fusion phenotypic screen, WT strain. inhibition, % at 10 µM. 2.1% of 190,000 active. AID 1362; in the data active = inhibition above about 58%; tested in S. cerevisiae
Yeast lifespan up = extends the lifespan of yeast. S. cerevisiae growth with nicotinamide, OD615; deaD strain in restrictive glucose medium. inhibition of the nicotinamide effect, % at 10 µM. 0.68% of 130,000 active. AID 775;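 active = inhibition above a set limit, placed 3 SD over the median of all compounds, cut at about 26% in these data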;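 also: 0% = nicotinamide-treated wells and 100% = cells grown without nicotinamide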
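System: DeaD-strain S. cerevisiae / Buffer or medium: CSMM-D, restrictive glucose (dextrose) synthetic minimal medium / Probe or stimulus: nicotinamide, 1.5 mM, co-present with compound / Compound: one concentration, 10 µM, DMSO 0.25% / Incubation: 48 h compound exposure at 30 °C, humidified / Technique: optical density (absorbance) at 615 nm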
* marks the source's active call; other numbers are inactive results; . = no result given. Rows were chosen to be rich in hits. Some 4.3% of all compounds tested hit in one or more screens of this group.

SMILES	RAM inhibit	Yeast growth inh	WT yeast gro inh	Yeast lifespan up
N#CSCC(=O)N1c2ccccc2CCc2ccccc21	1	-51	1	43*
Cc1oc(-c2ccccc2Cl)nc1CN1C(=O)CN=C(c2ccccc2)c2ccccc21	-1	-42	71*	11
O=C1NC(=O)N(CCC2=CCCCC2)C(=O)/C1=C/c1ccc(O)cc1	-1	-40	-2	41*
NC(=O)CSc1nnc([C@@H](N)Cc2c[nH]c3ccccc23)o1	-1	-5	-10	-6
O=P(Nc1cccc(Cl)c1)(Oc1ccccc1)Oc1ccccc1	5	.	79*	.
CC/C(=C\C=C\[C@@H]1C=C[C@@H]2CCC[C@H]2[C@@H]1C(=O)c1ccc[nH]1)[C@@H]1O[C@@H]([C@@H](C)C(=O)O)CC[C@@H]1C	2	-28	81*	.
CCC(CO)(C(=O)OC1C[N+]2(C)CCC1CC2)c1ccccc1 (stereo not given)	1	.	3	.
CC1=NN(c2ccccc2)C(=O)/C1=C/c1c(O)[nH]c(=S)[nH]c1=O	2	-22	76*	-10
O=C(O)CCCc1ccc(N(CCCl)CCCl)cc1	9.8*	-23	-3	27*
CCOc1ccc(/C=C2/C(=O)NC(=O)N(CCc3ccc(F)cc3)C2=O)cc1	3	-13	-20	49*
O=C1CN=C(c2ccccc2)c2ccccc2N1Cc1ccc(C(F)(F)F)cc1	2	-33	-1	-14
CC(=O)c1ccccc1NC(=O)C1C2CCC(O2)C1C(=O)O (stereo not given)	0	4	-11	-16
CN1CCC(N(C)c2nc(-c3ccc([N+](=O)[O-])cc3)nc3ccccc23)CC1	2	-2	35	-20
Cc1c2ccncc2c(C)c2c1[nH]c1ccccc12	-1	100*	66*	-8
COc1cccc(NP(=O)(Oc2ccccc2)Oc2ccccc2)c1	3	-20	21	15
COc1cc(/C=C2\C(=O)NC(=O)N(CCc3ccc(F)cc3)C2=O)ccc1O	-1	2	-29	12
CNC(=O)Oc1ccc(-c2cn3cc(Cl)ccc3n2)cc1	3	-20	15	-5
COc1ccc2ccc(O)c(CN3CC=C(c4ccccc4)CC3)c2c1	1	.	61*	.
COc1cc2c(cc1OC)-c1c(OC)c(OC)cc3c1[C@H](C2)[N+](C)(C)CC3	0	-6	-8	-1
Cc1ccc(NP(=O)(Nc2ccc(C)cc2)Oc2ccccc2)cc1	2	.	34	.
CCC(=NCc1ccc2c(c1)OCO2)c1c(O)n(C2CCCCC2)c(=O)[nH]c1=O	4	-37	62*	-5
O=c1[nH]c(=O)n(-c2cccc3ccccc23)c(O)c1/C=N/N1CCCCC1c1cccnc1 (stereo not given)	2	0	0	-3
CCOC(=O)CC1=C(C(=O)OCC)C2(C(=O)N1CC(=O)OC)C(C#N)=C(N)Oc1ccccc12 (stereo not given)	1	-24	66*	-17
CCOC(=O)CN1C(=O)C2(C(C#N)=C(N)Oc3ccccc32)C(C(=O)OC)=C1C (stereo not given)	1	-33	26	4
COc1ccc(CCNC(=O)c2c(N)n(CCN3CCOCC3)c3nc4ccccc4nc23)cc1	-2	28	8	-23
SMILES	RAM inhibit	Yeast growth inh	WT yeast gro inh	Yeast lifespan up
CC1(C)CC(n2[nH]c(=O)c3c2NC(=O)CSC3c2ccccc2)CCO1 (stereo not given)	1	8	-4	-3
Nc1ccccc1C(=O)OCC(=O)N1CCc2ccccc21	2	-20	-16	-5
OC(c1ccc(F)cc1)C(c1ccccc1)N1CCOCC1 (stereo not given)	2	-33	0	-2
Cc1cc(NCCN)nc2ccccc12	1	-42	33	-7
O=c1[nH]c(=S)[nH]c(O)c1N=Nc1ccc2c(c1)OCO2	10.0*	.	8	.
Cn1c(O)c(C(=O)c2ccccc2Cl)c(=O)n(C)c1=O	0	3	-17	.
CN(C)C1(c2nnnn2CCOC(=O)Nc2ccc(Cl)cc2)CCCCC1	1	-12	20	66*
CN(CCc1nnc(N)s1)[N+](=O)[O-]	1	.	-9	.
CN(C)C1(c2nnnn2-c2ccc(Cl)cc2)CCCCC1	1	-37	18	-9
CCCCCCn1c(=O)c(C(=O)Nc2cnccn2)c(O)c2ccccc21	8.7*	.	11	.
CN(CC1COc2ccccc2O1)c1nc(-c2cccnc2)nc2ccccc12 (stereo not given)	0	-7	80*	-16
CNC(=O)Oc1ccc2c(c1)C(=O)c1ccccc1CO2	1	3	0	-9
CN1C2CCC1/C(=C/c1ccccn1)C(=O)/C2=C\c1ccccn1	2	-31	81*	37*
CC1=NN(c2ccccc2)C(=O)/C1=C/c1c(O)[nH]c(=O)[nH]c1=O	1	.	3	.
CN=C(SCc1cc2c(cc1Cl)OCO2)c1c(O)n(C)c(=O)n(C)c1=O	-1	18	-14	56*
CCN1C(=O)C(=Cc2cc(C)n(C3CC3)c2C)C(=O)N(CC)C1=S	4	-53	13	1
CCN1C(=O)C(=Cc2ccc(C)s2)C(=O)N(CC)C1=S	9.5*	-19	-1	66*
CCCCCn1c(=O)c(C(=O)Nc2ccncc2)c(O)c2ccccc21	.	.	17	.
O=c1[nH]sc2cc(F)ccc12	1	.	73*	.
COc1ccc(/C=C2\C(=O)NC(=O)N(CCC3=CCCCC3)C2=O)c(OC)c1	-1	-21	-1	19
CC1CN(C)C(C)(C)CC1(O)c1ccccc1 (stereo not given)	1	4	-7	-14
CNC(=O)Oc1cccc(-c2cn3cc(OC(=O)NC)ccc3n2)c1	0	51*	3	-3
O=c1c2ccccc2nc(CSc2ncnc3nc[nH]c23)n1-c1ccccc1Cl	10*	-2	-3	.
Nc1c(C(=O)NCCc2ccccc2)c2nc3ccccc3nc2n1CCN1CCOCC1	-1	99*	3	-35
Cc1cc(C=C2C(=O)NC(=S)NC2=O)c(C)n1-c1ccc2c(c1)OCO2	8	-39	-8	39*
SMILES	RAM inhibit	Yeast growth inh	WT yeast gro inh	Yeast lifespan up
CN(C)C(=O)CSc1nnc([C@@H](N)Cc2ccccc2)o1	1	5	24	-5
CN(C)c1ccc(-[n+]2c(-c3ccccc3)cc(-c3ccccc3)cc2-c2ccccc2)cc1	2	.	77*	.
O=C1NC(=O)N(Cc2ccco2)C(=O)/C1=C/c1cccn1CCOc1ccccc1Cl	8.7*	-19	-12	5
CC(C)Oc1cc(-n2c(=S)[nH]c3ccccc3c2=O)c(Cl)cc1Cl	3	12	60*	-10
CC(C)(O)[C@H]1O[C@H]2CC[C@@]3(C)[C@@](O)(CC[C@H]4Cc5c([nH]c6ccccc56)[C@@]43C)C2=CC1=O	0	.	74*	.
CCC(=NCCO)c1c(O)n(C2CCCCC2)c(=O)[nH]c1=O	1	-12	0	-2
COc1cc(-n2c(=S)[nH]c3ccccc3c2=O)c(Cl)cc1Cl	3	-26	-17	-13
